From ChEMBL document CHEMBL1148744, “Synthesis and antiviral and cytostatic evaluations of the new C-5 substituted pyrimidine and furo[2,3-d]pyrimidine 4',5'-didehydro-L-ascorbic acid derivatives” (J Med Chem, 2007)
≈ marks a conversion by molar mass, not a printed value.

How the values were obtained:
[1] = Cytotoxicity against human HEL cells assessed as alteration in cell morphology; type: cell-based
Summary of the method: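 Confluent human embryonic lung (HEL) fibroblast cultures were exposed to a range of compound concentrations. Cells were examined microscopically for any detectable change in normal morphology. The minimum cytotoxic concentration (MCC) was the lowest concentration causing such a change.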

[2] = Cytotoxicity against human HEL cells assessed as reduction of cell growth; type: cell-based
Summary of the method: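 HEL cells were seeded at 5 × 10^3 cells/well and allowed to proliferate for 24 h. Medium with graded compound concentrations was then added, followed by 3 days at 37 °C. Cell number was counted with a Coulter counter.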

Human alphaherpesvirus 2 = assay: Antiviral activity against HSV2 G in HEL cells assessed as reduction of virus-induced cytopathogenicity; type: functional; conditions: Human alphaherpesvirus 2, G
Human betaherpesvirus 5 [3] = assay: Antiviral activity against CMV Davis in human HEL cells after 7 days; type: functional, organism-based; conditions: Human betaherpesvirus 5, Davis, 168 h
Summary of the method: (§1)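 Confluent HEL fibroblasts were infected at 100 PFU per well. After 2 h, residual virus was removed and cells were kept in MEM with serial compound concentrations for 7 days at 37 °C. Cytopathogenicity or plaques were scored microscopically after ethanol fixation and Giemsa staining.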

Human betaherpesvirus 5 [4] = assay: Antiviral activity against CMV AD169 in human HEL cells after 7 days; type: functional, organism-based; conditions: Human betaherpesvirus 5, AD169, HEL, 168 h; summary of the method: as §1
[5] = tested on: Vesicular stomatitis virus; assay: Antiviral activity against VSV in HeLa cells assessed as reduction of virus-induced cytopathogenicity; type: functional
[6] = tested on: Respiratory syncytial virus; assay: Antiviral activity against RSV in HeLa cells assessed as reduction of virus-induced cytopathogenicity; type: functional; conditions: human respiratory syncytial virus
Sindbis virus = assay: Antiviral activity against Sindbis virus in Vero cells assessed as reduction of virus-induced cytopathogenicity; type: functional
[7] = tested on: Mammalian orthoreovirus 1; assay: Antiviral activity against Reovirus 1 in Vero cells assessed as reduction of virus-induced cytopathogenicity; type: functional
Punta Toro virus = assay: Antiviral activity against Punta Toro virus in Vero cells assessed as reduction of virus-induced cytopathogenicity; type: functional
Coxsackievirus B4 = assay: Antiviral activity against Coxsackie virus B4 in Vero cells assessed as reduction of virus-induced cytopathogenicity; type: functional; conditions: Enterovirus B
Human respirovirus 3 = assay: Antiviral activity against Parainfluenza 3 virus in Vero cells assessed as reduction of virus-induced cytopathogenicity; type: functional
Human alphaherpesvirus 3 [8] = assay: Antiviral activity against thymidine kinase deficient VZV 07/1 in human HEL cells after 7 days; type: functional, organism-based; conditions: Human alphaherpesvirus 3, 07/1, HEL, 168 h
Human alphaherpesvirus 3 [9] = assay: Antiviral activity against thymidine kinase-positive VZV OKA in human HEL cells after 7 days; type: functional, organism-based; conditions: Human alphaherpesvirus 3, OKA, 168 h
Human alphaherpesvirus 1 = assay: Antiviral activity against HSV1 KOS in HEL cells assessed as reduction of virus-induced cytopathogenicity; type: functional; conditions: Human alphaherpesvirus 1, KOS

CCCCCCC#Cc1cn(C/C=C2\OC(=O)C(OCc3ccccc3)=C2OCc2ccccc2)c(=O)[nH]c1=O
MCC [1]: 20 µM

CCCCC#Cc1cn(C/C=C2\OC(=O)C(OCc3ccccc3)=C2OCc2ccccc2)c(=O)[nH]c1=O
MCC [1]: ≥ 100 µM

CCCCCC(O)c1cc2cn(C/C=C3\OC(=O)C(OCc4ccccc4)=C3OCc3ccccc3)c(=O)nc2o1 (stereo unspecified)
MCC [1]: ≥ 100 µM

CCCCCC(O)C#Cc1cn(C/C=C2\OC(=O)C(OCc3ccccc3)=C2OCc2ccccc2)c(=O)[nH]c1=O (stereo unspecified)
MCC [1]: ≥ 100 µM

CCCCc1ccc(C#Cc2cn(C/C=C3\OC(=O)C(OCc4ccccc4)=C3OCc3ccccc3)c(=O)[nH]c2=O)cc1
MCC [1]: 60 µM

Cc1ccc(C#Cc2cn(C/C=C3\OC(=O)C(OCc4ccccc4)=C3OCc3ccccc3)c(=O)[nH]c2=O)cc1
MCC [1]: 60 µM

CCCCc1ccc(-c2cc3cn(C/C=C4\OC(=O)C(OCc5ccccc5)=C4OCc4ccccc4)c(=O)nc3o2)cc1
MCC [1]: ≥ 20 µM

O=C1O/C(=C\Cn2cc3cc(CCc4ccccc4)oc3nc2=O)C(OCc2ccccc2)=C1OCc1ccccc1
MCC [1]: 100 µM

Nc1nc2c(ncn2COCCO)c(=O)[nH]1 [ACYCLOVIR]
CC50 [2]: 545 µM | MCC [1]: > 1780 µM | MIC (Human alphaherpesvirus 2): 0.4 µM (≈ 0.0901 µg/mL)

CCCCCc1cc2cn(C/C=C3\OC(=O)C(OCc4ccccc4)=C3OCc3ccccc3)c(=O)nc2o1
MCC [1]: 100 µM

Nc1ccn(C[C@@H](CO)OCP(=O)(O)O)c(=O)n1 [CIDOFOVIR]
CC50 [2]: 133 µM | MCC [1]: ≥ 1270 µM | EC50 (Human betaherpesvirus 5 [3]): 0.67 µM | EC50 (Human betaherpesvirus 5 [4]): 0.67 µM

O=C1O/C(=C\Cn2cc(C#Cc3ccc(Br)cc3)c(=O)[nH]c2=O)C(OCc2ccccc2)=C1OCc1ccccc1
MCC [1]: ≥ 4 µM

C#CCCCc1cc2cn(C/C=C3\OC(=O)C(OCc4ccccc4)=C3OCc3ccccc3)c(=O)nc2o1
MCC [1]: > 100 µM

O=C1O/C(=C\Cn2cc3cc(-c4ccc(Br)cc4)oc3nc2=O)C(OCc2ccccc2)=C1OCc1ccccc1
MCC [1]: ≥ 20 µM

Nc1ncnc2c1ncn2C[C@H](O)CO [(S)-DHPA]
MIC [5]: > 250 µM | MIC [6]: > 250 µM | MIC (Sindbis virus): > 250 µM | MIC [7]: 250 µM (≈ 52.3 µg/mL) | MIC (Punta Toro virus): > 250 µM | MIC (Coxsackievirus B4): > 250 µM | MIC (Human respirovirus 3): 50 µM (≈ 10.5 µg/mL)

CCCCc1cc2cn(C/C=C3\OC(=O)C(OCc4ccccc4)=C3OCc3ccccc3)c(=O)nc2o1
MCC [1]: 20 µM

Cc1ccc(-c2cc3cn(C/C=C4\OC(=O)C(OCc5ccccc5)=C4OCc4ccccc4)c(=O)nc3o2)cc1
MCC [1]: 100 µM

CCCCCCCCc1cc2cn(C/C=C3\OC(=O)C(OCc4ccccc4)=C3OCc3ccccc3)c(=O)nc2o1
MCC [1]: 100 µM

C#CCCCC#Cc1cn(C/C=C2\OC(=O)C(OCc3ccccc3)=C2OCc2ccccc2)c(=O)[nH]c1=O
MCC [1]: ≥ 20 µM

CCCCCCCCC#Cc1cn(C/C=C2\OC(=O)C(OCc3ccccc3)=C2OCc2ccccc2)c(=O)[nH]c1=O
MCC [1]: 100 µM

O=c1[nH]c(=O)n([C@H]2C[C@H](O)[C@@H](CO)O2)cc1/C=C/Br [BRIVUDINE]
MIC [5]: > 250 µM | CC50 [2]: 270 µM | EC50 (Human alphaherpesvirus 3 [8]): 168 µM | MIC [6]: > 250 µM | MCC [1]: ≥ 1200 µM | MIC (Sindbis virus): > 250 µM | MIC [7]: > 250 µM | EC50 (Human alphaherpesvirus 3 [9]): 0.014 µM | MIC (Punta Toro virus): > 250 µM | MIC (Human alphaherpesvirus 2): 10 µM (≈ 3.33 µg/mL) | MIC (Coxsackievirus B4): > 250 µM | MIC (Human respirovirus 3): > 250 µM

CCCCCCc1cc2cn(C/C=C3\OC(=O)C(OCc4ccccc4)=C3OCc3ccccc3)c(=O)nc2o1
MCC [1]: 100 µM

CCCCCc1ccc(C#Cc2cn(C/C=C3\OC(=O)C(OCc4ccccc4)=C3OCc3ccccc3)c(=O)[nH]c2=O)cc1
MCC [1]: ≥ 4 µM

CCCCCC#Cc1cn(C/C=C2\OC(=O)C(OCc3ccccc3)=C2OCc2ccccc2)c(=O)[nH]c1=O
MCC [1]: 20 µM

CCCCCc1ccc(-c2cc3cn(C/C=C4\OC(=O)C(OCc5ccccc5)=C4OCc4ccccc4)c(=O)nc3o2)cc1
MCC [1]: ≥ 20 µM

Nc1nc2c(ncn2COC(CO)CO)c(=O)[nH]1 [GANCICLOVIR]
CC50 [2]: 262 µM | MCC [1]: ≥ 1580 µM | MIC (Human alphaherpesvirus 1): 0.032 µM (≈ 0.00817 µg/mL) | EC50 (Human betaherpesvirus 5 [3]): 2.6 µM | MIC (Human alphaherpesvirus 2): 0.0064 µM (≈ 0.00163 µg/mL)

NC(=O)c1ncn([C@@H]2O[C@H](CO)[C@@H](O)[C@H]2O)n1 [RIBAVIRIN]
MIC [5]: > 250 µM | MIC [6]: 150 µM (≈ 36.6 µg/mL) | MIC (Sindbis virus): > 250 µM | MIC (Human alphaherpesvirus 1): 250 µM (≈ 61.1 µg/mL) | MIC [7]: 150 µM (≈ 36.6 µg/mL) | MIC (Punta Toro virus): 250 µM (≈ 61.1 µg/mL) | MIC (Human alphaherpesvirus 2): 250 µM (≈ 61.1 µg/mL) | MIC (Coxsackievirus B4): > 250 µM | MIC (Human respirovirus 3): 150 µM (≈ 36.6 µg/mL)
